# Screens (PubChem)
# PKD1 kinase inh – inhibitors of human PKD1 kinase, biochemical, fluorescence polarization. PKD1 kinase fluorescence polarization assay. inhibition, % (test concentration not listed). 200,000 tested, 0.056% active. AID 797, 2007; in the data active means inhibition above about 50%
# ROMK primary – ROMK potassium channel modulators, primary screen, cell-based, thallium flux, MLSMR library | Tet-inducible ROMK, thallium flux fluorescence; actives lie on both sides | B-score at 10 µM | 130,000 tested, 2% active | AID 1918, 2009;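 active means signal ratio slope over the read window, or its plate-corrected B-score, at least 3 SD from the plate mean, either direction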;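 further: B-score of the F/F0 ratio slope over 7 to 12 s after thallium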
# Target sequence (P48048 whole entry, looked up): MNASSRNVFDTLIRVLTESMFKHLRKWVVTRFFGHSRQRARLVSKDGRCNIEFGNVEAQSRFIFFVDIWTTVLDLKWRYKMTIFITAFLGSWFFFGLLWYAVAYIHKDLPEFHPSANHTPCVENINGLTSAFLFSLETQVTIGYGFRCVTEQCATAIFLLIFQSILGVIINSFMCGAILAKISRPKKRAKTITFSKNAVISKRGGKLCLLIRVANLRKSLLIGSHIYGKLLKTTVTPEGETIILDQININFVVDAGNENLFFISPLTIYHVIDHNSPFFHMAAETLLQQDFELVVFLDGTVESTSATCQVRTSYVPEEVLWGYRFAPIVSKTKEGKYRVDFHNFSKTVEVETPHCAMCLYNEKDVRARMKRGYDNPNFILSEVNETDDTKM
# KCC2 mod – KCC2 cotransporter modulators, thallium flux, primary screen, cell-based, HEK293 KCC2, FluoZin-2 fluorescence, MLSMR; Solute carrier family 12 member 5 (Homo sapiens), Q9H2X9; KCC2 cells, thallium flux FluoZin-2 fluorescence; B-score of Tl+ flux slope (higher = more flux/activation; lower = inhibition) at 10 µM; 190,000 tested, 2.2% active;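 active means thallium flux slope and its plate-corrected score both differing from the plate sample mean at a set confidence after two filtering rounds, in either direction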;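 further: slope of fluorescence scaled to starting intensity during 10 to 20 s after thallium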
# Rad51 HR inh – human RAD51 strand exchange inhibitors, primary screen, biochemical, fluorescence. DNA repair protein RAD51 homolog 1 (Homo sapiens), Q06609. hRad51 DNA strand exchange, fluorescence dequenching. inhibition, % at 10 µM. 200,000 tested, 0.085% active;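 active means inhibition above 40% at the single screening dose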;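 further: 0% = DMSO control wells and 100% = blanks with heterologous ssDNA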
#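 System: human Rad51 nucleoprotein filaments preassembled on unlabelled ssDNA. Reagent: labelled 47-mer dsDNA for strand exchange. Schedule: 30-min compound preincubation and 15-min exchange, both room temperature. Measured by: FRET fluorescence dequenching, excitation 485 nm, emission 520 nm. Read-out: Fluorescence-based percent inhibition, control- and blank-normalised. Benchmarks: plate controls and plate blanks.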
# KCC2 secondary – KCC2 modulators in sodium-free buffer, confirmation, cell-based, HEK293 KCC2, thallium flux, secondary assay; 3,700 tested, 15% active; FluoZin2 fluorescence; hits give high values; normalised thallium flux (F/F0 slope) at 10 µM; shares compounds with KCC2 mod;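 active means thallium flux slope above the same plate's solvent-only control mean plus 3 SD; inconclusive means the two replicate wells disagree; inactive means no significant difference from solvent-only control wells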
# KCC2 bumet counter – thallium flux persisting under bumetanide in KCC2 cells, confirmation, counter-screen for KCC2 modulator project, cell-based, HEK293 KCC2, FluoZin2, secondary assay 3 | HEK293-KCC2 + bumetanide/ouabain; hits give high values | 3,700 tested, 49% active | normalized thallium flux at 10 µM | shares compounds with KCC2 mod;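 active means thallium entry rate above the same plate's blocked-transporter control wells by more than 3 SD; inconclusive means the two repeat wells disagree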;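 further: raw slope of fluorescence over initial fluorescence between 10 and 20 s after thallium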
# KCC2 sec2 – KCC2 modulators without ouabain present, confirmation, cell-based, HEK293 KCC2, thallium flux, FluoZin2, secondary assay 2 | shares compounds with KCC2 mod | normalized thallium flux at 10 µM | thallium flux FluoZin2 fluorescence; actives lie on both sides; F/F0 rise rate, 10–20 s post-thallium | 3,700 tested, 23% active | AID 1715, 2009;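 active means thallium flux slope more than 3 SD above or below the plate's solvent-only control mean, mostly below; inconclusive means the two repeat wells disagreed; inactive means no significant shift from solvent-only controls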;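 further: raw slope with 0.1% DMSO as baseline and bumetanide as block control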
# HEK293 Tl flux – thallium flux modulation in parental HEK cells, confirmation, counter-screen for KCC2 modulator project, cell-based, counterscreen 1. shares compounds with KCC2 mod. HEK293 parental cells, thallium flux FluoZin2, ouabain; baseline-ratio fluorescence slope, 10–20 s after thallium. thallium flux rate (normalised fluorescence) at 10 µM. 3,700 tested, 46% active. AID 1716, 2009;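 active means thallium flux rate significantly above the same plate's solvent-only control wells, beyond their mean plus 3 SD; inconclusive means the two replicate wells gave conflicting results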
# KCC2 retest ouab – KCC2 inhibitors and activators, ouabain retest, confirmation, HEK-KCC2 cells | shares compounds with KCC2 mod | HEK293-KCC2, thallium flux FluoZin2 fluorescence; bidirectional: low = inhibitor, high = activator | raw Tl+ flux slope (below DMSO = inhibition, above = activation) at 10 µM | 3,700 tested, 48% active;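 active means thallium flux slope beyond 3 SD from same-plate DMSO control mean in most replicates, usually higher, sometimes lower; inconclusive means repeat tests gave conflicting results; inactive means no significant difference from controls in most replicates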;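 further: slope of initial-normalized fluorescence between seconds 10 and 20 after thallium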
# HEK293 Tl flux2 – native HEK Tl+ uptake effects, second counter-screen – HEK cells, counterscreen 2, counter-screen for KCC2 modulator project, confirmation. shares compounds with KCC2 mod. HEK293 parental, thallium flux FluoZin-2 fluorescence slope. thallium flux slope at 10 µM. 3,700 tested, 33% active. AID 1718, 2009;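 active means thallium flux slope above the same plate's solvent-control mean plus 3 SD in both duplicate wells; inconclusive means duplicate wells that disagreed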;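 further: run without ouabain in cells lacking the KCC2 cotransporter; slope of fluorescence scaled to its starting value between 10 and 20 s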
# The depositor's hits bear a star; i = inactive; ? = inconclusive; · = not tested or not shown. Only some compounds are listed: those with a hit (about 3% of all), similar ones and a draw of the others.
SMILES,PKD1 kinase inh,ROMK primary,KCC2 mod,Rad51 HR inh,KCC2 secondary,KCC2 bumet counter,KCC2 sec2,HEK293 Tl flux,KCC2 retest ouab,HEK293 Tl flux2
CN(C)CCCNC(=O)c1cc(S(=O)(=O)N2CCOCC2)ccc1F,5,0.46,-0.1,4,·,·,·,·,·,·
CC(C)OCCCn1c(-c2ccc(Br)cc2)c[nH]c1=S,2,0.22,9.5*,-1,0.0094,0.043*,0.036,0.02*,0.04*,0.013*
Cc1ccccc1OCc1n[nH]c(=S)n1Cc1ccccc1,-7,-0.96,6.1*,-4,0.0075,0.029*,0.041*,0.024*,0.03*,0.031*
CCN(CCCNC(=O)CN(C)S(=O)(=O)c1cccc2nsnc12)c1ccccc1,-9,-0.28,·,·,0.0059,0.0043,?,0.0074,0.016,0.0097
CCc1ccc(Nc2nnc(SCC(=O)NC(=O)c3cccn3C)s2)cc1,-1,-0.014,-4.9*,-11,0.005,0.0047,0.025*,?,0.012*,0.01
C/C(CC(=O)Nc1ccc(F)cc1)=N\NC(=O)COc1ccccc1,-3,0.014,-0.028,4,·,·,·,·,·,·
Cc1cc(NC(=O)COC(=O)[C@H](C)NC(=O)c2ccccc2)no1,-4,·,-0.98,8,·,·,·,·,·,·
CCOC(=O)C1CCC2(CC1)C(C#N)=C(N)Oc1n[nH]c(C)c12 (stereo not drawn),0,-0.23,-0.032,1,·,·,·,·,·,·
Cc1cc([N+](=O)[O-])nn1CC(=O)NCc1nc2ccccc2[nH]1,-3,·,-0.049,0,·,·,·,·,·,·
CC(=O)Nc1ccc(Nc2cc(C)nc3c(-c4ccccc4)cnn23)cc1,-2,·,-3.9*,-2,0.0078,0.0092*,0.032,0.0074,0.02,0.011
CCOC(=O)c1sc(NC(=O)CSc2nc(C)cc(C)n2)c(C#N)c1C,-16,·,·,10,·,·,·,·,·,·
COc1ccc(NS(=O)(=O)c2ccc(SC)cc2)cc1,-8,·,·,0,·,·,·,·,·,·
O=C(Cn1cnc2c(nnn2Cc2ccc(F)cc2)c1=O)NCc1ccco1,-2,0.013,-4.5*,7,0.0069,0.0048,0.024*,0.0075,0.017*,0.01
O=C(CCc1ccccc1)N1CCN(c2ccc(Cl)cc2)CC1,-1,-1.4,-0.45,-5,·,·,·,·,·,·
CCCCCn1c(CNC(=O)CCC)nc2ccccc21,-9,·,-4.6*,3,0.006,0.0039,0.032,0.0069,0.018,?
S=c1[nH]nc(COc2cccc3ccccc23)n1Cc1ccccc1,·,·,0.057,·,·,·,·,·,·,·
COc1cccc(NC(=S)NNC(=O)c2ccccc2OC(F)F)c1,-6,·,2.4,0,·,·,·,·,·,·
